Here are results for 13 compounds from ChEMBL document CHEMBL5500351, “Active site-directed probes targeting dipeptidyl peptidases 8 and 9” (Eur J Med Chem, 2024).

A word on the IC50: it is the concentration needed to halve the response being measured.

For test [1], the target named is Dipeptidyl peptidase 2 (Homo sapiens, UniProt Q9UHL4). Description: Inhibition of recombinant human DPP2. In outline:
(§1)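 IC50 reported as the mean ± standard deviation of three independent determinations against each protease.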

In test [2] the target is Dipeptidyl peptidase 4 (Homo sapiens, UniProt P27487). The experiment in a line: Inhibition of human DPP4. A digest of the protocol:
as §1

In test [3] the target is T1, Prolyl endopeptidase FAP (Homo sapiens, UniProt Q12884).
T1 sequence (Q12884 whole entry): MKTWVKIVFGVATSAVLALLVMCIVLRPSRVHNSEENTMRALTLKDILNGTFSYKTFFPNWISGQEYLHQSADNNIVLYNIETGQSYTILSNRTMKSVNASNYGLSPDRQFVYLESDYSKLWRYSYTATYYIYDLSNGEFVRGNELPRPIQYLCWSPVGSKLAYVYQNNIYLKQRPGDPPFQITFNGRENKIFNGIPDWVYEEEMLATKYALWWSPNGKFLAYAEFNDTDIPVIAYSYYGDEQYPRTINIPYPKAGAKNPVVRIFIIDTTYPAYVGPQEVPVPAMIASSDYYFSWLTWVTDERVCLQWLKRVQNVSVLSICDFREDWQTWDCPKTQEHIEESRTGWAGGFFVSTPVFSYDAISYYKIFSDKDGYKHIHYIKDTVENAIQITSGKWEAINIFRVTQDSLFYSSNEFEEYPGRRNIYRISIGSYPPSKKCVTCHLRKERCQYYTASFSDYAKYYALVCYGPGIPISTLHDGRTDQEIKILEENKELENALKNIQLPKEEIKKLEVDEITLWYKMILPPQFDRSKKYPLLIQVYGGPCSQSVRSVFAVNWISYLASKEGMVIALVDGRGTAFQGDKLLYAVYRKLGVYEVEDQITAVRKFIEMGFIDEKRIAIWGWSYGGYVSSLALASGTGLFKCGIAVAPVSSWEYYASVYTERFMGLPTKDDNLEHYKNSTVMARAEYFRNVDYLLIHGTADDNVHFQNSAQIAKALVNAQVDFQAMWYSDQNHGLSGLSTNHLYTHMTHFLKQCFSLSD
The experiment in a line: Inhibition of recombinant human FAP. In outline:
as §1

Test [4] has as its target T2, Prolyl endopeptidase (Homo sapiens, UniProt P48147).
T2 sequence (P48147 whole entry): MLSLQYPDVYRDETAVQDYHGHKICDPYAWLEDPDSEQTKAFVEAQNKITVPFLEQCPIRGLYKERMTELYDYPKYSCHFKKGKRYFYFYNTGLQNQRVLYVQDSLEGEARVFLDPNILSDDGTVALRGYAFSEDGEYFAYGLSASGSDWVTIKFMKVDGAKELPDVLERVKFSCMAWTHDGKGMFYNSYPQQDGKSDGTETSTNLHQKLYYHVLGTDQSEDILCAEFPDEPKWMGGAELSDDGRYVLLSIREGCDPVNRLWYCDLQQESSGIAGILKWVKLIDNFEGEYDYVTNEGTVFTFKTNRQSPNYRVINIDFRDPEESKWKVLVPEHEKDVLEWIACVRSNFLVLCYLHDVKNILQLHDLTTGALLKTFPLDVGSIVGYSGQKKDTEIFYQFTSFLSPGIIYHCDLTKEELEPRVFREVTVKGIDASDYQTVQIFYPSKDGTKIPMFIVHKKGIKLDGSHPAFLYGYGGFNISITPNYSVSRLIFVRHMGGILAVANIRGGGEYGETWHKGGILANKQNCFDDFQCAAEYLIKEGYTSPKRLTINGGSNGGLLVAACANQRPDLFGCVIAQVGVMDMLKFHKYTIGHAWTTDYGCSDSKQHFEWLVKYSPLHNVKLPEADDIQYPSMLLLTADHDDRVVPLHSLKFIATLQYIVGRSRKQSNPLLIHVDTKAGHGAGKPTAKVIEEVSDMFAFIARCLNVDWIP
The experiment in a line: Inhibition of recombinant human PREP. In outline: as §1

The species entered for test [5] is Homo sapiens. The experiment in a line: Selectivity index, ratio of IC50 for inhibition of human DPP8 expressed in baculovirus using Ala-Pro-7-amino-4-trifluormethylcoumarin as substrate to IC50 for inhibition of human DPP9 expressed in baculovirus using Gly-Pro-AMC as substrate. A digest of the protocol: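 Ratio of IC50 against recombinant human DPP8 to IC50 against recombinant human DPP9, i.e. IC50(DPP8)/IC50(DPP9). Each IC50 is the mean of 3 independent measurements ± standard deviation.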

Test [6] is filed under the species Homo sapiens. The experiment in a line: Selectivity index, ratio of IC50 for inhibition of human DPP8 expressed in baculovirus-infected Sf9 cells to IC50 for inhibition of human DPP9. In outline:
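Selectivity is computed as IC50(DPP8)/IC50(DPP9). Each IC50 was measured against recombinant human DPP8 or DPP9 and is the mean of three independent measurements ± standard deviation.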

Dipeptidyl peptidase 4, sequence (P27487 whole entry): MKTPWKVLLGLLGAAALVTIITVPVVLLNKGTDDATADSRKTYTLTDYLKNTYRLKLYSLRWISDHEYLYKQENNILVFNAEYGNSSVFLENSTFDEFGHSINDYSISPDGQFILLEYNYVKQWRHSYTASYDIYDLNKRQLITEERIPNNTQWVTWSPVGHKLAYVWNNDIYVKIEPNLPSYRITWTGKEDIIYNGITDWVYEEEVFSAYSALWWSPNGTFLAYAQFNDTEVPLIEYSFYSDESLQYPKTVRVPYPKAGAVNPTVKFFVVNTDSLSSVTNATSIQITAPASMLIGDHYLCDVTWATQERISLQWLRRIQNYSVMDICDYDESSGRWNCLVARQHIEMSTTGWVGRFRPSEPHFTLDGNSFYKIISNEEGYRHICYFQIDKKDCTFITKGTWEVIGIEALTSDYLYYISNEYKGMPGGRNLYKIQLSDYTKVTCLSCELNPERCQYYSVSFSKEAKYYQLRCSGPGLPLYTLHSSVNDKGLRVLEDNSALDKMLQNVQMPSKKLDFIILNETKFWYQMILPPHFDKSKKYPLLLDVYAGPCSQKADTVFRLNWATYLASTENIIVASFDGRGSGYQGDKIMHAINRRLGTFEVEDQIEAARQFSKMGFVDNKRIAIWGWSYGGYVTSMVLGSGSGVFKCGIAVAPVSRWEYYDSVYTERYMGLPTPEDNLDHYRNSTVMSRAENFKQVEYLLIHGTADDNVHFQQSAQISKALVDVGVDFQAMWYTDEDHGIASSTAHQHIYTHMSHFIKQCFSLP

Take `O=C(CCCCC1SCC2NC(=O)NC21)NCCOCCOC(=O)NC12CC3CC(CC(NCC(=O)N4Cc5ccc(F)cc5C4)(C3)C1)C2` (stereo unspecified): the 50% inhibitory concentration (IC50) in test [1] is greater than 5 µM; in test [2], greater than 10 µM; in test [3], greater than 10 µM; in test [4] it was greater than 10 µM.

Regarding `O=C(CCCCC1SCC2NC(=O)NC21)NCCOCCNC(=O)NC12CC3CC(CC(NCC(=O)N4Cc5ccc(F)cc5C4)(C3)C1)C2` (stereo unspecified), the IC50 is greater than 5 µM in test [1], greater than 10 µM in test [2], greater than 10 µM in test [3] and greater than 10 µM in test [4].

Take `O=C(CCCCC1SCC2NC(=O)NC21)NCCOCCOCCNC(=O)NC12CC3CC(CC(NCC(=O)N4Cc5cc(F)c(F)cc5C4)(C3)C1)C2` (stereo unspecified): the 50% inhibitory concentration (IC50) was greater than 5 µM in test [1], greater than 10 µM in test [2], greater than 10 µM in test [3] and greater than 10 µM in test [4].

Consider `O=C(NC12CC3CC(CC(NCC(=O)N4Cc5ccc(F)cc5C4)(C3)C1)C2)OCCOCCNc1ccc([N+](=O)[O-])c2nonc12`, for which the IC50 in test [1] is greater than 5 µM; in test [2], 0.44 µM; in test [3], greater than 10 µM; in test [4], greater than 10 µM.

Take `CN(C)c1cccc2c(S(=O)(=O)NCCOCCOC(=O)NC34CC5CC(CC(NCC(=O)N6Cc7ccc(F)cc7C6)(C5)C3)C4)cccc12`: the IC50 in test [1] is greater than 5 µM; in test [2], greater than 10 µM; in test [3] it was greater than 10 µM; in test [4] it was greater than 10 µM.

Turning to `O=C(CCCCC1SCC2NC(=O)NC21)NCCOCCNC(=O)NC12CC3CC(CC(NCC(=O)N4Cc5cc(F)c(F)cc5C4)(C3)C1)C2` (stereo unspecified), the 50% inhibitory concentration (IC50) in test [1] was greater than 5 µM; in test [2], greater than 10 µM; in test [3], greater than 10 µM; in test [4], greater than 10 µM.

Take `CN(C)c1cccc2c(S(=O)(=O)NCCOCCOC(=O)NC34CC5CC(CC(NCC(=O)N6Cc7cc(F)c(F)cc7C6)(C5)C3)C4)cccc12`: the IC50 was greater than 5 µM in test [1], greater than 10 µM in test [2], greater than 10 µM in test [3] and greater than 10 µM in test [4].

Turning to `CC[N+]1=C(/C=C/C=C2/N(CCCCCC(=O)NC34CC5CC(CC(NCC(=O)N6Cc7cc(F)c(F)cc7C6)(C5)C3)C4)c3ccc(S(=O)(=O)O)cc3C2(C)C)C(C)(C)c2cc(S(=O)(=O)[O-])ccc21`, the IC50 was greater than 5 µM in test [1], greater than 10 µM in test [2], greater than 10 µM in test [3] and greater than 10 µM in test [4].

On to `CC(C)[C@H](N)C(=O)N1CCC[C@H]1B(O)O`, for which, in test [5], the Ratio IC50 was 3.

`O=C(CCCCC1SCC2NC(=O)NC21)NCCOCCOCCNC(=O)NC12CC3CC(CC(NCC(=O)N4Cc5ccc(F)cc5C4)(C3)C1)C2` (stereo unspecified): the half-inhibitory concentration (IC50) is greater than 5 µM in test [1], greater than 10 µM in test [2], greater than 10 µM in test [3] and greater than 10 µM in test [4].

Turning to `O=C(CCCCC1SCC2NC(=O)NC21)NCCOCCOC(=O)NC12CC3CC(CC(NCC(=O)N4Cc5cc(F)c(F)cc5C4)(C3)C1)C2` (stereo unspecified), the IC50 in test [1] is greater than 5 µM; in test [2], greater than 10 µM; in test [3], greater than 10 µM; in test [4], greater than 10 µM.

As to `O=C(NC12CC3CC(CC(NCC(=O)N4Cc5cc(F)c(F)cc5C4)(C3)C1)C2)OCCOCCNc1ccc([N+](=O)[O-])c2nonc12`, the half-maximal inhibitory concentration (IC50) in test [1] was greater than 5 µM; in test [2], 1.7 µM; in test [3], greater than 10 µM; in test [4], greater than 10 µM.

Turning to `N[C@@H](CC(=O)N1CCN(C(c2ccc(F)cc2)c2ccc(F)cc2)CC1)C(=O)N1Cc2ccccc2C1`, the Ratio IC50 in test [6] turned out to be 4.
